Hits are enriched below; roughly 1.8% of the tested compounds scored in any of these assays.
ARNT TACC3 PPI: disruptors of human ARNT/TACC3 interaction. hit rate 0.66% among 390,000. AlphaScreen His-ARNT PAS-B/GST-TACC3 binding, luminescence; TACC3 fragment carries E629A point mutation. inhibition, % at 9.99 µM;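 active = mean inhibition of replicates at least 50% and at least half of replicates each reaching 50%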;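 note: 0% = complete ARNT plus TACC3 wells and 100% = ARNT alone without TACC3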
Tn7 DDE FP: disrupts Tn7 cyclic peptide binding to fibrin D-Dimer-E complex | FP displacement of FITC-Tn7 peptide from fibrin DD(E); 0% = median of compound wells per plate | inhibition, % at 8.3 µM | hit rate 0.13% among 370,000 | AID 720508;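 active = inhibition above the mean of compounds falling within the control limits plus 3 SD of them, cut at about 14% in these data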;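 note: 0% = plate median of compound wells and 100% = 10 µM Aha-Tn7 peptide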
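Assay system: human fibrin DD(E). Input: DD(E) 2 µM final. Medium: Tris buffer with calcium and detergent, pH 7.8. Compound dosing: single point at 8.3 µM. Timing: 10 min plus 3 h, room temperature. Technique: fluorescence polarization of the labelled Tn7 tracer. Read-out: percent inhibition. Replicates: singlicate testing.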
CAL PDZ FP-1: inhibitors of human CAL PDZ peptide binding; Q9HD26; purified CAL PDZ, TMR-peptide fluorescence polarization, 1 h; inhibition, % at 24.9 µM; hit rate 0.92% among 300,000; AID 602252;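 active = mean inhibition of at least 30% with at least half of replicates also reaching 30%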;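 note: 0% = DMSO neutral control and 100% = excess unlabeled competitor peptide PRC23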
CAL PDZ FP-2: human CAL PDZ-peptide interaction inhibition; AID 504414; purified CAL PDZ, TMR-peptide fluorescence polarization, 1 h; inhibition, % at 20 µM; Q9HD26; hit rate 0.02% among 330,000;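 active = highest replicate inhibition of at least 40%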;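 note: plate controls were DMSO neutral control wells for no effect and unlabeled competitor peptide control wells for full effect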
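Read-out basis: mP drop reported as inhibition | Assay system: Tagged CAL PDZ protein CerCALP, purified | Benchmarks: Unlabelled peptide for full inhibition, DMSO wells as neutral | Schedule: 1 h incubation at room temperature before polarization reading | Buffer or medium: Sodium phosphate/NaCl buffer pH 7.4 with TCEP, IgG, Thesit | Doses: Single point, 20 µM | Measured by: Fluorescence polarization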
GRK2 aptamer HTS: inhibitors of human GRK2 displacing RNA aptamer; inhibition of aptamer binding, % at 10 µM; hit rate 0.59% among 330,000; bead flow cytometry, FAM-aptamer displacement from GRK2; P25098;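 active = inhibition of aptamer binding above 40%, roughly 3 SD of noise, on plates passing a quality check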;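 note: median bead fluorescence of bound FAM aptamer so fluorescent compounds give negative values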
Target sequence (P25098 whole entry, looked up): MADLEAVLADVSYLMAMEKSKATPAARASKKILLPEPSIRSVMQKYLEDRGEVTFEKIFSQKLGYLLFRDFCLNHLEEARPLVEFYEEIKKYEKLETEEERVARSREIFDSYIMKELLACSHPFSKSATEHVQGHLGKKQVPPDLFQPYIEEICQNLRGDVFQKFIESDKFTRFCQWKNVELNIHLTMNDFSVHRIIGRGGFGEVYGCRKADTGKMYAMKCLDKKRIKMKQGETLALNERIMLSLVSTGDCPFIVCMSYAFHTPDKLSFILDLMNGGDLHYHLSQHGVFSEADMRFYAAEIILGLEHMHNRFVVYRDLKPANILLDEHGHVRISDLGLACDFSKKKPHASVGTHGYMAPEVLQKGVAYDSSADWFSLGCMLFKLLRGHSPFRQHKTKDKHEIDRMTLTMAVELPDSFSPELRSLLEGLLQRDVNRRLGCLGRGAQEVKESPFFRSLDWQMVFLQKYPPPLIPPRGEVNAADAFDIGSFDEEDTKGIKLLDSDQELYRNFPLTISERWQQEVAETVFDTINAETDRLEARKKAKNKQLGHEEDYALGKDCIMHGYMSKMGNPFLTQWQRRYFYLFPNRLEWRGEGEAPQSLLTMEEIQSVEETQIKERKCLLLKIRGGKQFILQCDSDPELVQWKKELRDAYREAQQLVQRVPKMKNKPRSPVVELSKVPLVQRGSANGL
DDE Tn6 FP inh: inhibitors of Tn6 peptide binding to human fibrin DD(E) | P02675 | Fibrin DD(E) TRITC-Tn6 fluorescence polarization displacement | inhibition, % at 8.3 µM | hit rate 0.21% among 370,000 | AID 720509;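 active = inhibition above a per-campaign cutoff: mean of compounds within control limits plus 3 SD, cut at about 15% in these data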;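 note: 0% = median of all compound wells on the plate and 100% = blocking peptide control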
* hit, by the source's call; x = not tested or not shown.

SMILES | ARNT TACC3 PPI | Tn7 DDE FP | CAL PDZ FP-1 | CAL PDZ FP-2 | GRK2 aptamer HTS | DDE Tn6 FP inh
C[C@H]1CN([C@@H](C)CO)S(=O)(=O)c2ccc(C#Cc3ccccc3)cc2O[C@H]1CN(C)S(C)(=O)=O | 3 | x | x | x | x | x
Cc1ccc(NC(=O)C2CCN(S(=O)(=O)c3cnc[nH]3)CC2)cc1C | -3 | 4 | -5 | 0 | 0 | 4
O=C(CCS(=O)(=O)c1ccc(F)cc1)Nc1nc(-c2ccccn2)cs1 | 60* | -1 | -4 | -2 | 0 | -4
CCCCN(C)CCNC(=O)c1cc2c(-c3ccccc3F)nn(C)c2s1 | -2 | 2 | 43* | -4 | 0 | -2
COCCn1c(SCC(=O)Nc2ccc(OC)c(S(N)(=O)=O)c2)nc2ccccc2c1=O | -6 | 2 | 41* | 0 | 0 | 2
Clc1ccc(OCc2nnc(-c3ccccc3Br)o2)c(Cl)c1 | -2 | -9 | -3 | -1 | 1 | 42*
CC(=O)N(C)C[C@@H]1Oc2cc(-c3cccc(C#N)c3)ccc2S(=O)(=O)N([C@@H](C)CO)C[C@@H]1C | 0 | x | x | x | x | x
O=C(COC(=O)c1cc(S(=O)(=O)N2CCOCC2)ccc1F)c1ccccc1 | x | 1 | 43* | -1 | 4 | -10
CCOc1ccccc1-n1c(SCC(N)=O)nnc1-c1ccc(O)cc1 | 54* | 9 | 9 | -1 | 0 | 5
Cc1c(C)n(Cc2ccc(F)cc2)c2ccc(C(=O)NCCN3CCOCC3)cc12 | -6 | -2 | 90* | 1 | 2 | -15
Cc1nnc2sc(SCC(=O)Nc3ccc(Cl)cc3)nn2c1=O | 43* | -3 | 37* | 15 | 1 | 0
O=C1C=C(Nc2ccccc2C(=O)O)c2ccccc2C1=O | 36 | 5 | 76* | 2 | 5 | -3
C[C@H](CO)N1C[C@H](C)[C@@H](CN(C)S(=O)(=O)c2ccccc2)OCCCC[C@H](C)Oc2ccc(NC(=O)Nc3ccc4c(c3)OCO4)cc2C1=O | 14 | x | x | x | x | x
CO[C@@H]1CN(C)C(=O)c2ccc(NC(=O)C3CCC3)cc2OC[C@@H](C)N(Cc2ccc(F)cc2)C[C@H]1C | 7 | x | x | x | x | x
COc1ccc(NC(=O)CC(CC(=O)O)c2cc(OC)c(OC)c(OC)c2)cc1 (stereo not given) | -8 | -2 | 59* | 0 | 0 | 5
COC1CCCN(Cc2cn(C)nc2-c2ccc(Oc3ccccc3)cc2)C1 (stereo not given) | -3 | 2 | 0 | -2 | 1 | 0
CCc1ccc(C(=O)NNC(=O)c2c(CC)noc2C)cc1 | -14 | -8 | 60* | 0 | 2 | 0
Oc1ccc(Cl)cc1C1=Nc2ccccc2N=C(c2ccco2)C1 | -1 | 1 | -1 | -2 | 0 | -4
Cc1ccc(-c2cc(C(=O)NN=Cc3ccc(F)cc3)[nH]n2)cc1C | x | 1 | x | x | x | -12
CC(C)[C@H](NC(=O)c1ccccc1Cl)C(=O)OCC(=O)NCc1ccc2c(c1)OCO2 | 6 | -2 | x | 0 | 42* | 12
O=C(NCC[C@@H]1CC[C@H](NC(=O)C2CCCCC2)[C@H](CO)O1)c1ccc(F)cc1 | 9 | x | x | x | x | x
NC(=O)C1c2ccccc2Oc2ccccc21 | -7 | 11 | 75* | x | 0 | -8
Cc1ccc(C(=O)N/C(=C\c2ccc(-c3ccccc3[N+](=O)[O-])o2)C(=O)NCCN(C)C)cc1 | 22* | -4 | x | 2 | 0 | 6
Cc1noc(C)c1NC(=O)N(C)C[C@H]1Oc2ccc(N(C)C)cc2C(=O)N([C@@H](C)CO)C[C@H]1C | -4 | x | x | x | x | x
O=S(=O)(c1ccc(Cl)cc1)N1CCSC1c1ccco1 (stereo not given) | 30 | 4 | 164* | 14 | 2 | -3
SMILES | ARNT TACC3 PPI | Tn7 DDE FP | CAL PDZ FP-1 | CAL PDZ FP-2 | GRK2 aptamer HTS | DDE Tn6 FP inh
O=C(CNc1ccccc1F)N/N=C/C1CC=CCC1 (stereo not given) | 2 | -3 | 58* | -2 | 0 | -1
C[C@H](CO)N1C[C@H](C)[C@@H](CN(C)C(=O)C2CCOCC2)Oc2cc(C3=CCCCC3)ccc2S1(=O)=O | -7 | x | x | x | x | x
COC(=O)CCC(=O)OC1(C)C(=O)C=C2C=C(C3CC3)N(CCCCO)C=C2C1=O (stereo not given) | 32* | 6 | 2 | 1 | 1 | 9
c1cc2c(cc1Cn1cnnn1)OCO2 | -4 | -1 | 62* | -2 | 0 | 0
CCC(c1nnc(SC(C)C(=O)NC2CC2)n1-c1ccc(OC)cc1)N(C)C (stereo not given) | -3 | 3 | 68* | 1 | 3 | 3
O=C(CCN1CCOCC1)Nc1cc(C(=O)Nc2ccc(Cl)cc2)ccc1N1CC2CC(C1)c1cccc(=O)n1C2 (stereo not given) | 14 | 3 | 62* | -3 | 0 | 3
C[C@@H]1CCCCO[C@@H](CN(C)S(=O)(=O)c2cn(C)cn2)[C@H](C)CN([C@H](C)CO)C(=O)c2cc(NC(=O)Nc3ccc(F)cc3)ccc2O1 | 4 | x | x | x | x | x
Cc1cc(-n2c(=S)sc3c(=O)n(-c4ccc(F)cc4)c(SCC(=O)O)nc32)ccc1Cl | 22* | 1 | -5 | -1 | 0 | 2
O=C(CN1C(=O)NC2(CCc3ccccc32)C1=O)c1c[nH]c2ccccc12 (stereo not given) | 0 | -2 | -3 | -4 | 3 | -2
O=C(NC1CCN(Cc2ccccc2)C1)c1cc(S(=O)(=O)N2CCOCC2)ccc1Cl (stereo not given) | -3 | 4 | 59* | 0 | 0 | 0
O=C1O[C@@H](c2ccccc2)[C@@H](c2ccccc2)N2[C@@H](c3ccccc3OCCO)[C@]3(C(=O)Nc4ccc(C#CC5=CCCCC5)cc43)[C@@H](C(=O)N3CCCCCCC3)[C@H]12 | 27 | x | x | x | x | x
CCCC(NC(=O)Cc1c(C)c2cc3c(C)c(C)oc3c(C)c2oc1=O)C(=O)N[C@@H](Cc1ccccc1)C(=O)O (stereo not given in full) | -2 | -4 | -12 | -4 | 7 | -2
O=C(Nc1ccc(F)cc1)c1ccc(C(=O)N2CCOCC2)cc1 | 0 | 6 | -2 | -1 | x | -3
COc1ccccc1/C=C/C=N/n1c(-c2ccccn2)n[nH]c1=S | 65* | 7 | -4 | 0 | 0 | 10
CC(=O)Nc1nc2cc([N+](=O)[O-])ccc2s1 | -1 | 12 | -3 | 0 | 0 | 2
COc1ccc(NC(=O)CCN2CCN(S(=O)(=O)c3ccc(F)cc3)CC2)cc1 | 2 | -4 | x | -1 | 2 | -9
CCN=c1scc(-c2ccc(F)cc2)n1/N=C/c1ccccn1 | 32 | -11 | x | 1 | 2 | 5
Cc1c(NC(=O)CN2C(=O)c3ccccc3C2=O)c(=O)n(-c2ccccc2)n1C | -3 | 1 | -3 | 0 | 0 | 4
Cc1cccc(Cn2c(C)c(C)c3cc(C(=O)NCCN4CCOCC4)ccc32)c1 | 13 | -3 | 22 | -3 | 0 | -7
COc1cccc(/C=N/NC(=O)N/N=C/c2cccc(OC)c2O)c1O | 13 | -2 | -7 | -1 | 0 | 2
COCCNC(=O)C[C@H]1CC[C@H]2[C@H](COc3ccc(NS(=O)(=O)c4ccc(Cl)cc4)cc3C(=O)N2C)O1 | -5 | x | x | x | x | x
Cc1ccc(-c2[nH]nc(N)c2N=Nc2ccccc2C)cc1 | 5 | -3 | -4 | 0 | 2 | -5
